Screening results as filed in PubChem BioAssay.
Compounds with a hit are over-represented: about 3.1% of the library has one in this group of screens.
KCNK3 block = human KCNK3 channel inhibitors, primary screen, CHO cells, FluxOR thallium flux, B-score; Potassium channel subfamily K member 3 (Homo sapiens), O14649; FluxOR fluorescence; active compounds read low; B-score at 10 µM; actives 0.84% (n = 340,000);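 active = B-score under library mean minus 4 SD, starting fluorescence ratio at most library mean plus 5 SD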;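 also: more negative B-score means stronger inhibition of thallium flux through KCNK3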
KCNQ1 act = potentiators or activators of KCNQ1 channel, primary screen, cell-based, thallium flux, high-throughput. actives 0.35% (n = 310,000). B-score at 10 µM. AID 2648, 2010. CHO-K1 KCNQ1, thallium flux FluxOR fluorescence; active compounds read high;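 active = fluorescence ratio B-score, a plate-corrected score, at least three library SD, with initial intensity B-score within 5 SD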
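Material: CHO-K1 cells stably expressing KCNQ1. Medium: assay buffer for compound exposure, DMSO matched across wells. Reagent: K+/Tl+ depolarizing stimulus. Compound dosing: single-concentration screen. Times: 37 °C overnight plating, 90-min dark dye load, 20-min compound pretreatment. Technique: FluxOR Tl+ flux fluorescence.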
hERG protect = hERG rescue from dofetilide block, primary screen, cell-based, CHO-hERG, FluxOR thallium flux, dofetilide IC70 | dofetilide IC70 present | activation (rescue from dofetilide block), less the hit threshold, % at 10 µM | actives 0.51% (n = 310,000) | AID 1511, 2009;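 active = activation above the mean of controls blocked by dofetilide plus 5 SD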;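 also: thallium influx through hERG after potassium depolarization seen as dye fluorescence rise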
KCNQ1 block = inhibitors of human KCNQ1 channel, primary screen, cell-based, thallium flux, high-throughput; actives 1.3% (n = 310,000); AID 2642, 2010; CHO-K1 KCNQ1, FluxOR thallium flux fluorescence; active compounds read high; B-score at 10 µM; Potassium voltage-gated channel subfamily KQT member 1 (Homo sapiens), P51787;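 active = compounds whose thallium flux B-score, printed positive for inhibition, exceeds three library SD while starting fluorescence stays within three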;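 also: channel opened by potassium depolarization with thallium stimulus after 20 min compound exposure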
KCNK9 inh = KCNK9 potassium channel inhibitors, primary screen, HEK293 cells, thallium flux. Potassium channel subfamily K member 9 (Homo sapiens), Q9NPC2. FluxOR thallium flux fluorescence; active compounds read low. actives 1.2% (n = 310,000). AID 488922, 2010. B-score at 10 µM;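 active = ratio B-score over 3 SD below the library mean, with starting fluorescence within 5 SD of its mean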;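 also: negative B-score means less thallium flux so channel inhibition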
KCNK3 confirm = retest of human KCNK3 channel inhibitors, confirmation, CHO cells, FluxOR thallium flux, triplicate; FluxOR fluorescence; 0% buffer, 100% carvedilol maximal block; ratio percent of control, % at 10 µM; actives 99% (n = 2,400); shares compounds with KCNK3 block;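 active = ratio percent of control, averaged over triplicates, above buffer control mean plus 5 SD, cut at about 64% in these data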;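 also: ratio is the fluorescence rise from min to max over baseline after thallium stimulus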
KCNK3 uninduced = thallium flux inhibition in non-induced cells, primary screen, counter-screen for KCNK3 inhibitor project, cell-based, non-induced KCNK3 line, FluxOR thallium, triplicate | actives 40% (n = 2,400) | non-induced KCNK3 parental cells; active compounds read low | shares compounds with KCNK3 block | AID 651747, 2012 | thallium flux ratio (lower = more inhibition) at 10 µM;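 active = thallium flux ratio, averaged over three wells, more than 5 SD below the buffer control mean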;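 also: host cells are CHO cells without KCNK3 induction; ratio is peak minus trough fluorescence over baseline then normalized to buffer controls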
Active calls of the source: *; i = inactive; . = no result given.

SMILES | KCNK3 block | KCNQ1 act | hERG protect | KCNQ1 block | KCNK9 inh | KCNK3 confirm | KCNK3 uninduced
Cc1ccc(S(=O)(=O)N(C)C)cc1NC(=O)COC(=O)CNC(=O)c1cccs1 | i | i | -4.8 | i | i | . | .
CC1(C(=O)Nc2ccc3c(c2)OCO3)CC1(Cl)Cl (stereo unspecified) | i | i | -6.3 | i | i | . | .
CC(C)CCNCC(O)CON=C1c2ccccc2-c2ccccc21 (stereo unspecified) | -8.84* | i | -21.6 | i | i | 104.0* | i
CCOC(=O)C1CCCN(C(=O)C(CCSC)NC(=O)COc2ccccc2)C1 (stereo unspecified) | i | . | . | . | . | . | .
CCC(=NCCc1c(C)[nH]c2ccc(OC(F)(F)F)cc12)C1=C(O)CC(c2ccccc2)CC1=O (stereo unspecified) | i | i | -15.2 | i | i | . | .
N#CC1=C(N)NC(SCc2ccccc2)=C(C#N)C12CCCC2 | i | i | -15.9 | i | i | . | .
CCCN1C(=O)c2cc(C(=O)NC3CCCCCC3)ccc2C1O (stereo unspecified) | -17.5* | i | 1.6 | i | i | 82.0* | i
CCCCCCC(=O)Nc1nc(C)c(-c2csc(Nc3cc(OC)ccc3OC)n2)s1 | i | i | -10.1 | i | i | . | .
NC(=O)c1ccccc1OCC(=O)N1CCC(Cc2ccccc2)CC1 | i | . | . | . | . | . | .
COc1ccc(NC(=O)CCS(=O)(=O)c2ccccc2Cl)cc1S(=O)(=O)Nc1ccc(Cl)cc1 | i | i | -7.5 | i | i | . | .
CCOc1ccccc1C(=O)NCCCCNC(=O)c1ccccc1OCC | -9.82* | i | -12.9 | i | i | 94.0* | i
CN(C1(C)CCS(=O)(=O)C1)S(=O)(=O)c1ccc2ccccc2c1 (stereo unspecified) | i | i | -6.2 | i | i | . | .
CN(C)c1cccc(C(=O)OCc2cc(=O)oc3cc(O)ccc23)c1 | -8.98* | i | -15.8 | i | i | 113.3* | i
CCOC(=O)N1CCC(N2Cc3cccc(C(=O)NC(C)c4ccc5c(c4)OCCO5)c3C2=O)CC1 (stereo unspecified) | -13.1* | i | -14.3 | i | i | 100.7* | i
Cc1ccc(SCCNC(=O)/C=C/c2ccccc2Cl)cc1 | -14.4* | i | -13.1 | i | i | 122.7* | 0.129*
CCc1noc(C)c1C(=O)Nc1nc(-c2ccccc2)c(C(C)=O)s1 | i | . | . | . | . | . | .
COc1ccc(OC)c(Nc2nc(-c3cccs3)cs2)c1 | -9.1* | i | 0.7 | i | i | 89.7* | i
Cc1cc2c(c(C)c1CCO)C(=O)[C@H](C)C2 | i | . | . | . | . | . | .
CCOC(=O)c1cc2sccc2n1CC(=O)c1ccc2c(c1)OCCO2 | -9.47* | i | -5.4 | i | i | 89.0* | i
O=C(NCc1cc([N+](=O)[O-])ccc1O)c1cc(-c2ccncc2)nc2ccccc12 | -10.7* | i | -10.2 | i | i | 100.3* | 0.144*
N#Cc1cn(CCCOc2ccccc2)c2ccccc12 | -9.47* | i | -7.0 | i | i | 115.0* | 0.14*
c1cnc(SCCCOc2ccc3ccccc3c2)nc1 | -10.3* | i | -7.8 | i | i | 114.3* | 0.14*
O=C1CCC(C(=O)N2CCCC(C(=O)c3ccc4ccccc4c3)C2)=NN1 (stereo unspecified) | i | i | -4.5 | i | i | . | .
O=C1C=C(c2cccc3c2oc2ccccc23)CCC1 | i | i | -10.3 | i | i | . | .
CC1(C)Cc2cccc(C(=O)NC3CCN(Cc4ccccc4)CC3)c2O1 | -8.84* | i | -10.5 | i | i | 114.0* | i
SMILES | KCNK3 block | KCNQ1 act | hERG protect | KCNQ1 block | KCNK9 inh | KCNK3 confirm | KCNK3 uninduced
CC(=O)Nc1ccc2ccccc2c1[N+](=O)[O-] | i | . | . | . | . | . | .
CCCCC(=O)Oc1c(S(=O)(=O)c2ccc(C)cc2)c(C)nn1C(C)(C)C | -9.93* | i | -1.4 | i | i | 95.3* | i
CC1CCC(C(C)C)C(=O)/C1=C/c1ccc(N)cc1 (stereo unspecified) | i | i | -7.1 | i | i | . | .
COC(=O)c1ccccc1NC(=O)N1CCN(c2ccc(F)cc2)CC1 | -10.7* | i | -20.2 | i | i | 112.0* | i
FC(F)(F)c1ccccc1NC(=S)Nc1cccc(Cl)c1 | -9.64* | i | -10.5 | 8* | i | 93.3* | i
Cc1ccc(NC(=O)C(=O)c2c(-c3ccccc3)cc3ccccn23)cc1S(=O)(=O)N1CCOCC1 | -10* | i | -9.9 | i | i | 113.0* | i
CCOC(=O)c1cc(C#N)c(N2CCN(c3ccccn3)CC2)nc1-c1ccccc1 | -9.41* | i | -3.6 | i | i | 98.7* | i
CC(C)(C)OC(=O)NCCCCCNC(=O)c1[nH]cnc1C(=O)N[C@@H](CCCCNC(=O)OC(C)(C)C)C(=O)OC(C)(C)C | i | i | -10.9 | i | i | . | .
O=C(CN1C(=O)c2ccc([N+](=O)[O-])cc2C1=O)NCCC1=CCCCC1 | i | i | -10.0 | i | i | . | .
Cc1cccc(NS(=O)(=O)c2ccc(C)c(C(=O)NCCCN3CCOCC3)c2)c1 | i | . | . | . | . | . | .
COC(=O)NCC(C)OC(=O)Nc1cccc(Cl)c1 (stereo unspecified) | i | i | -8.4 | i | i | . | .
COc1ccccc1CN(C)CC(=O)Nc1ccc(Cl)cc1F | i | i | -19.2 | i | i | . | .
COc1ccc(C)cc1NC(=O)c1cc2ccccc2cc1OCC(=O)NCc1ccco1 | -13.7* | i | 0.1 | i | i | 109.0* | i
Cc1ccc(NC(=O)c2c(C(F)(F)F)nn(C)c2SCc2ccc(Cl)cc2)cc1C | -10.1* | i | -9.4 | i | i | 110.3* | 0.158*
O=C(Nc1ccc(Oc2ccccc2)nc1)C1CCN(Cc2cccc(F)c2)CC1 | i | i | -9.9 | i | i | . | .
